# PLCg1 inh: blocks human PLC-gamma1 enzyme activity; P19174; AID 720700; 370,000 tested, 0.84% active; inhibition, % at 12.2 µM; purified PLC-gamma1, fluorogenic substrate, fluorescence
# Target sequence (P19174 whole entry, looked up): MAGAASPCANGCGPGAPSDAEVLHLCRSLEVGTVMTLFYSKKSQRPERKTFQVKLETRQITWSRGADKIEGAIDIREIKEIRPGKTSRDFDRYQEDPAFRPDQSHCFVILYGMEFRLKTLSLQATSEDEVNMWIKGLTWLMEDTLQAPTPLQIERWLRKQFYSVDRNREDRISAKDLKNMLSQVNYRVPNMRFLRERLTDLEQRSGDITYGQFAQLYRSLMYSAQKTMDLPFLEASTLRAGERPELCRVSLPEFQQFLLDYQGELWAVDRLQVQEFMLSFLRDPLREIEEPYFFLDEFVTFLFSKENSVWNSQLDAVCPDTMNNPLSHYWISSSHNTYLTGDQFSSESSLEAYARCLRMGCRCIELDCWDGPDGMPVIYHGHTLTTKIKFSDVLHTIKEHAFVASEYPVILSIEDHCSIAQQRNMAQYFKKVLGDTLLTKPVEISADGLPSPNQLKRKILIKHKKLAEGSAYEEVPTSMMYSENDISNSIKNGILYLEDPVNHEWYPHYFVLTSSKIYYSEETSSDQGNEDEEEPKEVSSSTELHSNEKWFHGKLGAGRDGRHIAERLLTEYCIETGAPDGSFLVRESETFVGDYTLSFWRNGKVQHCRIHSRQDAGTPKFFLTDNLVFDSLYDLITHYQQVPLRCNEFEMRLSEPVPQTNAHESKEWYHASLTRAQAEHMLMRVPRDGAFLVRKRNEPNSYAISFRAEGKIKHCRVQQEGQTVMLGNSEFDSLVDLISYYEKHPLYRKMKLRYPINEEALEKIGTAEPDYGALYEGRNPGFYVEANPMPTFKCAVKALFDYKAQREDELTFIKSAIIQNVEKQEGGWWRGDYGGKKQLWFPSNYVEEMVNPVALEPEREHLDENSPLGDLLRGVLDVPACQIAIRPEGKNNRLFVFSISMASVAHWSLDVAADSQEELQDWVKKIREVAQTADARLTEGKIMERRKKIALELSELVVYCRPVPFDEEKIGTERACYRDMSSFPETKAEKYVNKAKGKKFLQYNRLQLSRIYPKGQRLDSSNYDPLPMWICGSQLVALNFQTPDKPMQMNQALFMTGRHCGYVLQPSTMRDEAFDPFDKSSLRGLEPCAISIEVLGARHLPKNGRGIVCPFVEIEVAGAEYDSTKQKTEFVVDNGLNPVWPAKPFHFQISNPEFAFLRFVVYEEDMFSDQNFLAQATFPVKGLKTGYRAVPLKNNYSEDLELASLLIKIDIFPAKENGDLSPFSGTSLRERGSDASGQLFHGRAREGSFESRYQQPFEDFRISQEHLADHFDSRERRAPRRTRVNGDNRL
# PLC-beta3 inh: blocks human PLC-beta3 enzyme activity; inhibition, % at 12.2 µM; Purified PLC-beta3, fluorogenic substrate, fluorescence; 370,000 tested, 0.18% active; Q01970; AID 720704; in the data active = inhibition above about 11%;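 also: 0% = median of compound wells on plate and 100% = full blocker control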
# NTR1 ag: activates human neurotensin receptor 1. 330,000 tested, 0.17% active. NTR1-U2OS beta-arrestin-GFP spot imaging, agonist mode. P30989. AID 493036. activation, % at 20 µM;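 active = activation at or above 40% of the spot to cytoplasm intensity ratio, with at least 20 cells analyzed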;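 also: 0% = DMSO without peptide and 100% = 100 nM NTR1 peptide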
# Arr AP2 block: blocks beta-arrestin peptide binding to AP2 adaptin | FITC-arrestin peptide / GST-AP2 beads, flow cytometry; AP2 beta2 appendage carries R879A mutation | inhibition, % at 10 µM | 340,000 tested, 0.31% active;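 active = inhibition above a set limit, near 3 SD of compounds lacking own fluorescence, cut at about 54% in these data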;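 also: plate controls were DMSO wells for no effect and 5 µM unlabelled arrestin peptide for full effect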
#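 Material – AP2 appendage R879A on GSH beads · Buffer or medium – PBS with 0.05% Tween 20 and 0.1% BSA · Probe or stimulus – fluorescein-tagged arrestin peptide at 50 nM final · Incubation – compound with beads 12 min RT, then probe 1 h RT · Detection – high-throughput flow cytometry of beads, ex 488, em 535 nm · Evaluation – percent response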
# PLCg1 ctr: counter-screen for PLC-beta3 inhibitors: inhibitors of human PLC-gamma1 | shares compounds with PLCg1 inh | purified PLC-gamma1, fluorogenic substrate, fluorescence | inhibition, % at 12.3 µM | 3,300 tested, 3.1% active
# PLCbeta3 conf: human PLC-beta3 inhibition, confirmation | 3,300 tested, 1% active | shares compounds with PLCg1 inh | inhibition, % at 12.3 µM | purified PLC-beta3, fluorogenic substrate fluorescence | AID 743261; in the data active = inhibition above about 11%
# The depositor's hits bear a star; i = inactive; · = no result shown. In the library only some 1.3% were active in any assay of this set; here they are far more common. Rule as the data show it, unless noted: active = inhibition above about 9.5%; inactive = the rest.
SMILES,PLCg1 inh,PLC-beta3 inh,NTR1 ag,Arr AP2 block,PLCg1 ctr,PLCbeta3 conf
Nc1[nH]c(C(=O)c2ccccc2)c(-c2ccc(Cl)cc2)c1C(=O)NCCC1=CCCCC1,0,-1,·,·,·,·
CC12c3ccccc3C(c3ccccc31)C1C(=O)N(c3cccnc3)C(=O)C12 (stereo not drawn),12*,10,-1,2,-4,-3
CN(Cc1ccccc1)C(=O)CN1C(=O)NC2(CCCCCCC2)C1=O,13*,0,4,26,1,5
Cc1ccc(S(=O)(=O)N2CCCCC2)cc1C(=O)Nc1ccc(N2CCOCC2)cc1,12*,2,3,32,-6,-4
Cc1cc2c(c(=O)o1)[C@@]1(C(=O)N(C)c3ccccc31)C1=C(CC(C)(C)OC1=O)O2,0,-3,·,·,·,·
COC(C/C=C/[C@H](O)[C@@H](C)OCc1ccccc1)OC,1,0,-1,-2,·,·
O=C(N[C@H](C(=O)N1CCC[C@H]1C(=O)NCCc1ccccc1Cl)C1CCCCC1)c1cccs1,9.9*,8,·,·,2,-4
O=C(O)c1cc([N+](=O)[O-])ccc1Nc1ccccc1,-43,-52,0,-9,·,·
CCOc1ccccc1NC(=O)Nc1ccon1,-3,-9,0,-18,·,·
Cc1cc(Cl)ccc1OC(C)C(=O)N1CCCN(C(=O)C(C)Oc2ccc(Cl)cc2C)CC1 (stereo not drawn),10*,4,6,-5,-5,-4
CCCC(=O)N1CCC(C(=O)NC2CCCc3ccccc32)CC1 (stereo not drawn),9,6,·,·,·,·
Cc1ccc(S(=O)(=O)N(C)[C@H]2C[C@H]3c4cc(N5CCOCC5)ccc4CCN3C[C@H]2[C@H](C)O)cc1,-6,-3,·,·,·,·
CC1CCC(=O)N(CCOc2ccccc2)CC1 (stereo not drawn),1,3,1,2,·,·
O=c1c2ccccc2sn1-c1ccc(Cl)cc1Cl,0,16*,·,·,-6,2
Cc1ccccc1CNC(=S)OC1CCC12CCC(c1ccccc1)CC2 (stereo not drawn),-2,0,·,·,·,·
COc1ccc(C2C(C(=O)N3CCN(c4ccccc4Cl)CC3)CC(=O)N2c2ccc(OC)cc2)cc1 (stereo not drawn),-4,1,·,·,·,·
CC(=NNC(=O)CSc1nnc(-c2ccccc2)n1-c1ccccc1)c1ccc2ccccc2c1,-6,-7,·,·,·,·
CC1CCCCC1N=CC1=C(O)CC(C)(C)CC1=O (stereo not drawn),11*,10,-2,-11,-4,-2
CC(C)c1onc(C(=O)N2CCOCC2)c1[N+](=O)[O-],8,13*,1,-5,-5,-1
CCSC1=C(C#N)C2(CCCCC2)C(C#N)C(=O)N1 (stereo not drawn),13*,2,-4,-9,-6,-5
CSc1nc(C)c(Cc2ccccc2)c(=O)[nH]1,11*,0,0,-22,-11,-3
CC(C)Oc1ccc(N2CC(C(=O)Nc3ccc(N4CCOCC4)cc3)CC2=O)cc1 (stereo not drawn),12*,12*,1,7,5,4
COC(=O)C1=C(C)N(C)C(=NCc2cc(OC)c(OC)c(OC)c2)NC1c1cccc(F)c1 (stereo not drawn),2,3,·,·,·,·
Cc1cc(C)n(-c2nc3c(c(=O)[nH]c(=O)n3C)n2C(C)C)n1,5,14*,-1,2,-6,-3
COC(=O)[C@]12C[C@H](CC(=O)NCc3ccc(OC)c(OC)c3)C(=O)N(CCc3ccc(OC)c(OC)c3)C1=C[C@H](C(C)C)O[C@@H]2C1CC1,2,-1,·,·,·,·
SMILES,PLCg1 inh,PLC-beta3 inh,NTR1 ag,Arr AP2 block,PLCg1 ctr,PLCbeta3 conf
Cc1ccc(C(=O)NCc2ccco2)cc1S(=O)(=O)Nc1cccc(C)c1C,0,1,1,4,·,·
Cc1nc(SCC(C)C)[nH]c(=O)c1Cc1ccccc1,-1,-1,1,7,·,·
NC1=C(Br)C(=O)c2ncccc2C1=O,9.5*,6,·,3,6,5
Cc1ccc(SCC(=O)NCc2ccco2)cc1,3,-1,3,-7,·,·
Cc1cccc2cc(CN(Cc3ccco3)C(=O)Nc3cccc(C#N)c3)c(Cl)nc12,11*,7,1,-4,-5,-1
C#CCNC(=O)C[C@@H]1C(=O)N2CCCC3=C2[C@@]1(C(=O)OCC)CCC3,5,5,·,·,·,·
Cc1cc(C(F)F)n2nc(C(=O)Nc3ccc(S(=O)(=O)N4CCCCCC4)cc3)nc2n1,9.9*,6,4,6,-4,-4
Cc1cc(NC(=O)c2ccc(NS(=O)(=O)c3ccccc3F)cc2)no1,0,-3,·,·,·,·
CCOC(=O)N1CCN(C(=O)c2ccc(CS(=O)Cc3ccccc3Cl)o2)CC1 (stereo not drawn),9.9*,-6,-1,3,-2,3
Cc1ccc(OCCCCNC(C)c2ccccc2)c(C)c1 (stereo not drawn),13*,-1,1,6,-3,1
Oc1ccc2ccccc2c1C=NN1CCN(Cc2ccc(Cl)cc2)CC1,-4,-5,·,·,·,·
COc1ccc(-n2nc(C(=O)Nc3ccc(OC)c(OC)c3)c3c4ccccc4n(C)c3c2=O)cc1,0,-1,3,-6,·,·
Cc1cc(OCCCC(=O)NCCc2ccccn2)ccc1Cl,9.5*,-6,1,25,-2,-2
Cc1ccc(SCc2cc(=O)n(C)[nH]2)cc1,11*,6,-1,-1,-2,-3
CCOC(=O)C1=C(C(=O)OCC)C2N(Cc3ccc(C#N)cc3)c3ccccc3[C@@]23C[C@@H](C(=O)OC)N(S(=O)(=O)c2ccc(C)cc2)C3=N1 (stereo partly drawn),-3,1,·,·,·,·
Nc1[nH]c(=O)nc2snnc12,9.6*,10,·,-3,-4,-4
CS(=O)(=O)c1nc(-c2ccc(Br)cc2)cc(-c2ccccc2)c1C#N,-2,0,15,5,·,·
COC(=O)[C@]12C[C@H](CC(=O)NCc3cccc(C(F)(F)F)c3)C(=O)N(CCC3=CCCCC3)C1=C[C@H](C(C)C)O[C@@H]2C1CC1,2,2,·,·,·,·
O=S1(=O)N=C2CCCCCN2C(c2ccc(Br)cc2)N1 (stereo not drawn),-11,-34,2,12,·,·
COc1ccc(CNc2nc3c(c(=O)n(Cc4ccc(Cl)cc4)c(=O)n3C)n2C)cc1,10*,3,30,29,0,-6
COc1ccc(CC(NC(C)=O)C(=O)NC2CCN(C(=O)Nc3ccccc3C)CC2)cc1OC (stereo not drawn),11*,-5,0,-12,-5,-2
Cc1ccc(OCCn2c(CCNC(=O)C3CCCCCC3)nc3ccccc32)cc1,17*,12*,·,·,9.6*,6
Cc1nc(NCc2ccccc2)sc1C(=O)Nc1ccccc1,-1,4,1,-12,·,·
COc1ccc(Br)cc1/C=N/n1c(COc2ccccc2)n[nH]c1=S,11*,-3,-1,-17,-49,-43
COc1ccccc1NS(=O)(=O)c1cc(NC(=O)CNC(=O)c2ccccc2)ccc1C,11*,4,8,33,-7,-4

# Compound activity from PubChem BioAssay.
